# In PMC11184607 (ACS Pharmacology & Translational Science, 2024):
# Bridge positions count the residues as written; N and C are the ends. Square brackets hold non-standard residues; d marks the D form. Peptide text beside a SMILES is read from it. * marks the point of attachment. NMe2Val = CC(C)[C@@H](C(=O)*)N(C)C; NMeI = CC[C@H](C)[C@H](NC)C(=O)O; NMeT = CN[C@H](C(=O)O)[C@@H](C)O; NMeL = CN[C@@H](CC(C)C)C(=O)O; dHiv = CC(C)[C@@H](O)C(=O)O; NMeS = CN[C@@H](CO)C(=O)O; dNMeA = CN[C@H](C)C(=O)O
# Key:
# [1] = tested on: Hsp90; assay: Immunoblot of Hsp90 in U87-MG cells; assay type: cell-based, human; conditions: 1 30 nM, 2 1 μM, 24 h
# Outline: (§1)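 U87-MG cells in MEM with 10% FBS are exposed 24 h to test compound (30 nM or 1 μM) or 0.1% DMSO. Protein-matched lysates (BCA) are run on SDS-PAGE, transferred to PVDF and detected with HRP secondary. Signals are normalized to α-tubulin and expressed relative to control. Three independent experiments; one-way ANOVA then t-test.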
# [2] = tested on: Hsp70; assay: Immunoblot of Hsp70 in U87-MG cells; assay type: cell-based, human; conditions: 1 30 nM, 2 1 μM, 24 h
# Outline: as §1
# [3] = tested on: UPR markers (BiP, CHOP, sXBP1, GADD34, IRE1) mRNA; assay: qPCR of ER stress; assay type: cell-based, human; conditions: 80 nM plus thapsigargin 300 nM, 24 h
# Outline: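 GSC neurospheres (MGG6, 83, M76, GBM8) are treated 24 h with test compound 80 nM, thapsigargin 300 nM, both together, or 0.1% DMSO. BiP, CHOP, sXBP1, GADD34 and IRE1 mRNA are measured by qPCR normalized to GAPDH and expressed as fold-change versus vehicle.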
# [4] = tested on: subcutaneous xenografts; conditions: unmodified natural product; cited from earlier work
# [5] = tested on: Gluc-U87 cells; assay: Viability of adherent GLuc-U87 cells; assay type: cell-based, human; conditions: 0.3–300 nM
# [6] = tested on: GSC line 83; assay: GSC neurosphere viability, 72 h, line 83; assay type: cell-based, human; conditions: read-out: EC50, GSC type 83
# [7] = tested on: SF-268 GBM cells; assay: Cell viability; assay type: cell-based, human; conditions: read-out: EC50, SF-268 cells; 72 h
# Outline: (§2)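 Cells are grown at 37 °C in 5% CO2. U87-MG and U251 are in MEM with 10% FBS, SF-268 in DMEM with 10% FBS, and SF-295 in RPMI 1640 with 10% FBS. HUVECs are pooled donors. Exposure is to the test compound (0.1 nM–1 μM) or 0.1% DMSO for 72 h. Viability is read by ATP luminescence as % of vehicle, n = 3 wells. […] comes from a logistic nonlinear fit over three independent comparisons.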
# [8] = tested on: U87-MG GBM cells; assay: Cell viability; assay type: cell-based, human; conditions: read-out: EC50, U87-MG cells; 72 h
# Outline: as §2
# [9] = tested on: HEK293FRT cells expressing WT or mutant (R66I) Sec61α; assay: Viability of WT versus Sec61α R66I mutant HEK293 cells; assay type: cell-based, human; conditions: 72 h or 3 + 3 day exposure
# Outline: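 HEK293FRT cells carrying Sec61α R66I, with wild-type comparators, are grown in DMEM with 10% FBS, 6 mM L-glutamine and 1 mM pyruvate. They are exposed to increasing test compound concentrations or 0.1% DMSO for 72 h, or 3 + 3 days to avoid nutrient deprivation. ATP viability is read as % of vehicle, n = 3 wells. Logistic nonlinear fit; ≥3 independent experiments.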
# [10] = tested on: WT and mutant (R66I) Sec61α HCT116 colon cancer cells; assay: Viability of WT versus Sec61α R66I mutant HCT116 cells; assay type: cell-based, human; conditions: 72 h and 6 days (3 + 3 day exposure)
# [11] = tested on: U251 GBM cells; assay: Cell viability; assay type: cell-based, human; conditions: read-out: EC50, U251 cells; 72 h
# Outline: as §2
# [12] = tested on: patient-derived GSCs (M120, MGG6, M76, GBM8, and 157); assay type: cell-based, human; conditions: read-out: EC50, viability of 5/6 GSC lines; 72 h
# [13] = tested on: BiP; assay: Immunoblot of BiP expression; assay type: cell-based, human
# [14] = tested on: GSC 157 neurospheres; assay: Neurosphere morphology of GSC 157 by light microscopy; assay type: cell-based, human; conditions: 100 nM, 24 h, relative to control-treated cells
# Outline: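 Patient-derived GSC 157 cells are dissociated from tumour and expanded as neurospheres in medium with heparin 2 μg/mL, EGF 20 ng/mL and bFGF 10 ng/mL. Neurospheres receive test compound at 100 nM for 24 h. Morphology and neurosphere size are compared with control-treated cells.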
structure (smiles),measurement,setting,value
"CC[C@H](C)[C@H]1C(=O)N[C@@H](C)C(=O)N(C)[C@@H](CC(C)C)C(=O)N[C@@H](Cc2ccc(OC)cc2)C(=O)N(C)[C@H](C)C(=O)O[C@H](C)[C@H](N(C)C(=O)[C@H](CC(C)C)N(C)C(=O)[C@H](COC)N(C)C(=O)[C@H](OC(=O)[C@H](C(C)C)N(C)C)C(C)C)C(=O)N(C)[C@@H](COC)C(=O)N1C [compound 1, Coibamide A] (NMe2Val-[dHiv][NMeS](Me)[NMeL][NMeT][NMeS](Me)[NMeI]A[NMeL]Y(Me)[dNMeA]; ester 4-C)",Hsp90 expression,[1],upregulation
same,Hsp70 expression,[2],upregulation
same,"Effect on thapsigargin-induced upregulation of all UPR markers, GSC line MGG6",[3],almost completely abrogated
same,Safety after repeat dosing in mice bearing subcutaneous xenografts,[4],adverse safety profile
same,Cell viability at 18 h,[5],no change in cell viability
same,EC50,[6],~100 nM
same,EC50,[7],> 700 nM
same,EC50,[8],18 nM
same,Response of mutant Sec61(R66I) HEK293 cells relative to WT,[9],resistant
same,Effect of Sec61α R66I mutation on cytotoxic response relative to WT HCT116 cells,[10],mild resistance
same,EC50,[11],> 700 nM
same,EC50,[12],< 4 nM
same,"BiP expression, GSC line 83","[13]; 1 250 nM and 500 nM, 2 3 µM, 72 h",decrease
same,"BiP protein expression, GSC MGG6 neurospheres and adherent U87-MG cells","[13]; immunoblot, 24 h",downregulation
same,Change in neurosphere morphology,[14],reduction in neurosphere size
